Tested on: MS2 coat protein
Assay: apparent Kd, MS2 coat protein; higher = weaker binding; RNA-MaP array; FMN 200 µM where present
How it was run: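 The apparent Kd is the median of filtered binding-curve fits, one per cluster, to green signal normalised to red-channel RNA signal and control-cluster median Fmax. The clusters were on Illumina sequencing chips, and stalled E. coli RNA polymerase had transcribed the designs on them. Titration used SNAP-549-labelled MS2 coat protein from 0.7 or 1.5 nM, doubling to 3 µM, without and then with constant ligand, in 100 mM Tris-HCl pH 7.5, 80 mM KCl, 4 mM MgCl2, BSA, DTT, yeast tRNA and Tween-20.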

[1] = designed as: ON switch for flavin mononucleotide, no ligand
[2] = ligand present: flavin mononucleotide, designed as: ON switch for flavin mononucleotide
[3] = designed as: OFF switch for flavin mononucleotide, no ligand
[4] = ligand present: flavin mononucleotide, designed as: OFF switch for flavin mononucleotide

GCAGCGCCUGACAUGAGGAUCACCCAUGUUAAAUUGUUAAGUCAGGAUAUAGUCUAGAAACUAGACUAGAAGGGAUAUGCUGCU
apparent Kd [1]: 9.96 nM | apparent Kd [2]: 8.57 nM

GCAGGUCGAGGAUAUACAUGAGGAUCACCCAUGUAGAUCAACCAGCGAUAGCUGGAAUGUAGAAGGUGACCUGC
apparent Kd [3]: 15.7 nM | apparent Kd [4]: 29.4 nM

GCAGGUUUACGAGGAUAUGGGUGGUACGAACAUGAGGAUCACCCAUGUUUCCCAGAAGGCGUAGCCUAACAAAGAGAACAGGAG
apparent Kd [1]: 418 nM | apparent Kd [2]: 22.2 nM

GCAGUACGCCUGGCAAUUUGCAAGCAGGAUAUCAGGCACCGUGGGACAUGAGGAUCACCCAUGUCUGAGAAGGGCUGGAGUUGC
apparent Kd [3]: 10.7 nM | apparent Kd [4]: 23.1 nM

GCAUCCAAAGUGAGGAUAUACCUCUGGAUACAGAGGUAGAAGGCACAUGAGGAUCACCCAUGUUCCUAGGAUGC
apparent Kd [3]: 15.3 nM | apparent Kd [4]: 74.2 nM

GCAUCCAAAGUGAGGAUAUACCUCUGGAUACAUAGGUAGAAGGCACAUGAGGAUCACCCAUGUUCCUAGGAUGC
apparent Kd [3]: 31.6 nM | apparent Kd [4]: 43.1 nM

GCAUGCAAGUAGAAGGUCGGAUAUUUUGAUAACGAAGGAUAUACAGAAUCAUAUCCACAUGAUAACAUGAGGAUCACCCAUGUA
apparent Kd [3]: 14.7 nM | apparent Kd [4]: 15.8 nM

GCAUGCAUAGCGAUAUGAUCGAGAGAUCAUGUCGCUAAAUUUAGAAGGACAUGAGGAUCACCCAUGUAGGAUAUGGGAGCAUGA
apparent Kd [1]: 44.6 nM | apparent Kd [2]: 11.5 nM

GCAUGCGUUCGAGGAUAUCGGUGAGAAACGGAACGAGAAGGCGAUCGAAUGUCUCAUAUUAUGAACAUGAGGAUCACCCAUGUA
apparent Kd [1]: 514 nM | apparent Kd [2]: 131 nM

GCAUGUGUGUAAGGAUAUGCAUCACUGAGAAAUUUAGUGAGGAAGAUCACAUGAGGAUCACCCAUGUAGAAGGUACACACGUGC
apparent Kd [3]: 8.01 nM | apparent Kd [4]: 56.9 nM

GCCAGGAUGUAAGGAUAUGCUGAGGAUAACUCAGCAGAAGGUACAUGAGGAUCACCCAUGUAAACCUAUAAUAAAUAACCUGGC
apparent Kd [3]: 11 nM | apparent Kd [4]: 15.4 nM

GCCAGGAUGUGAGGAUAUGCUGAGGAUACUUCAGCAGAAGGCACAUGAGGAUCACCCAUGUACACUUAUCAUAAAUACCCUGGC
apparent Kd [3]: 13.4 nM | apparent Kd [4]: 16.3 nM

GCCAGUUAUGUAGGAUAUGCGAGGCGAGCCUGAGCAGAAGGACAUGAGGAUCACCCAUGUAUUGCGGUUUAAGUUCUGAUCGCU
apparent Kd [3]: 22.2 nM | apparent Kd [4]: 47.2 nM

GCCAGUUGAGGAUAUGCAGGUGGGUGCCCUGAUCCUCUGUUACAUGAGGAUCACCCAUGUAGAAGGCAAUGUCA
apparent Kd [3]: 92.4 nM | apparent Kd [4]: 123 nM

GCCAUCGCAUGAGGAUAUGCUCCCGUUUCGGGAGCAGAAGGCAUGUCACAAGACAUGAGGAUCACCCAUGUAGAUAAGAUGGCA
apparent Kd [1]: 257 nM | apparent Kd [2]: 9.49 nM

GCCAUCGCAUGAGGAUAUGCUCCGGUUUCCGGAGCAGAAGGCAUGUCGUUAGACAUGAGGAUCACCCAUGUAGUUAAGAUGGCA
apparent Kd [1]: 999 nM | apparent Kd [2]: 41.1 nM

GCCAUCGCAUGAGGAUAUGGUCUGCUUUGCAGACCAGAAGGCAUGUCAUAAGACAUGAGGAUCACCCAUGUAGUUAAGAUGGCA
apparent Kd [1]: 800 nM | apparent Kd [2]: 43.9 nM

GCCAUCGUAUGAGGAUAUGGCACCGCAACGGUGCCAGAAGGCAUGUCAAUAGACAUGAGGAUCACCCAUGUGUUAUCGAUGGCA
apparent Kd [1]: 153 nM | apparent Kd [2]: 13.9 nM

GCCAUGCUGGUGACGGAUAACACAUGAGGAUCACCCAUGUACAGAAGGCGGAAUUAGCGUAGGACCGAGGAUAUGUGCGUGAGG
apparent Kd [3]: 30.8 nM | apparent Kd [4]: 42.3 nM

GCCAUGUCAGGAUAUAAGCUGUUGCCGAACGGUCAACACAAUUAGAAGGGACAUGAGGAUCACCCAUGUCCGAG
apparent Kd [3]: 18.5 nM | apparent Kd [4]: 20.3 nM

GCCCUCGCUGAGGAUAUUAUCUGGUUCGAUUGAUAAGAAGGCAGUACAUGAGGAUCACCCAUGUGGUUCGUUCG
apparent Kd [3]: 70.9 nM | apparent Kd [4]: 377 nM

GCCGCGUUUCGCGCCUACAUGAGGAUCACCCAUGUUUGUGGGCAGGAUAUCGUCCGCUCUGCGGGCGAGAAGGGCUGUUGUGGU
apparent Kd [1]: 57.7 nM | apparent Kd [2]: 50 nM

GCCGGGUAGGCAGGAUAUCCUCGCGCAAACACAUGAGGAUCACCCAUGUACACAAAACGUGAUAUGGAGAAGGGCCGACCCGCA
apparent Kd [1]: 26.6 nM | apparent Kd [2]: 5.28 nM

GCCGGGUCAGGAUAUGGGCCCGGGCCCGAAAGGGCCCGGGCCCAGAAGGGACAUGAGGAUCACCCAUGUCCGGC
apparent Kd [3]: 19.5 nM | apparent Kd [4]: 16.5 nM

GCCGGUUCCCUAGGAUAUGUACAUGAGGAUCACCCAUGUGCUUCUAGAGCCGGAGCAGGGCAUGUACAGAAGGAGGGUCGACCC
apparent Kd [3]: 6.47 nM | apparent Kd [4]: 7.39 nM

GCCUCACAUGAGGAUCACCCAUGUCAGGAUAUGGACUCGAGGGUCUUGGAAGACUGGGCCAGAAGGGACUAUGG
apparent Kd [3]: 57 nM | apparent Kd [4]: 83 nM

GCCUCAUAGUAGAAGGGACUAUUACAGUAAUUUUUUUAGAUUAAAUAACAUGAGGAUCACCCAUGUCAGGAUAUACUAAGAGGC
apparent Kd [3]: 26.4 nM | apparent Kd [4]: 37.1 nM
